Source: ChEMBL document CHEMBL3272112, “Cycloalkanones. 8. Hypocholesterolemic activity of long-chain ketones related to pentadecanone” (J Med Chem, 1976)

What was measured:
[1] = system: Rattus norvegicus; assay: Toxicity in Sprague-Dawley rat assessed as food intake at 1 mg/kg/day measured after 1 week (reference value: 20.9 +/- 4.9 g/day); format: organism-based; details: in vivo, 168 h
[2] = system: Rattus norvegicus; assay: Hypocholesterolemic activity in Sprague-Dawley rat assessed as serum cholesterol level at 10 mg/kg/day, po administered via intubation measured on day 4 by Liebermann-Burchard method relative to control; format: functional
Method in brief: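 Male Sprague-Dawley rats given compound homogenized in 1% CMC once daily at 11:00 a.m. by oral intubation needle (0.2 cc), doses calculated on weekly body weights; tail-vein blood drawn 24 h after last dose; nonhemolyzed serum (30 μ) assayed by modified Liebermann-Burchard method; N = 8; % of control, mean ± SD; Student's t test.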

[3] = system: Rattus norvegicus; assay: Toxicity in Sprague-Dawley rat assessed as effect on glycogen level in liver at 10 mg/kg/day measured after 16 days (reference value: 100 +/- 26%); format: organism-based; details: in vivo, 384 h
[4] = species: Rattus norvegicus; assay: Disruption of rat liver cell membrane assessed as unlysed cells at 10 mg per gram of tissue measured at 30 mins (reference value: 93 +/- 7%); format: functional
Method in brief: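 Rat liver 10% homogenate in 0.25 M sucrose + 0.001 M EDTA, pH 7.2, incubated at 37°C with Hanke's buffer pH 7.2 and drug suspended in 1% CMC (dose as mg drug per g wet liver); turbidity read as absorbance at 660 nm over 0–4 hr, falling absorbance taken as lysis; expressed as % unlysed cells; vehicle 1% CMC control.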

[5] = system: Rattus norvegicus; assay: Toxicity in Sprague-Dawley rat assessed as food intake at 50 mg/kg/day measured after 2 weeks (reference value: 24.8 +/- 1.1 g/day); format: organism-based; details: in vivo, 336 h

CCCCCCCCCCCCCCC(C)=O
Activity [1]: 22.3 g/day
Activity [2]: 79%
Activity [3]: 105%
Activity [4]: 95%
Activity [5]: 25.6 g/day
